The source of these data is ChEMBL document CHEMBL2384907, “Identification of substituted pyrimido[5,4-b]indoles as selective Toll-like receptor 4 ligands” (J Med Chem, 2013).

Assay type in all cases: cell-based
Test [1] has as its target T1, Toll-like receptor 4 (Mus musculus) (UniProt Q9QUK6).
T1 sequence (whole entry): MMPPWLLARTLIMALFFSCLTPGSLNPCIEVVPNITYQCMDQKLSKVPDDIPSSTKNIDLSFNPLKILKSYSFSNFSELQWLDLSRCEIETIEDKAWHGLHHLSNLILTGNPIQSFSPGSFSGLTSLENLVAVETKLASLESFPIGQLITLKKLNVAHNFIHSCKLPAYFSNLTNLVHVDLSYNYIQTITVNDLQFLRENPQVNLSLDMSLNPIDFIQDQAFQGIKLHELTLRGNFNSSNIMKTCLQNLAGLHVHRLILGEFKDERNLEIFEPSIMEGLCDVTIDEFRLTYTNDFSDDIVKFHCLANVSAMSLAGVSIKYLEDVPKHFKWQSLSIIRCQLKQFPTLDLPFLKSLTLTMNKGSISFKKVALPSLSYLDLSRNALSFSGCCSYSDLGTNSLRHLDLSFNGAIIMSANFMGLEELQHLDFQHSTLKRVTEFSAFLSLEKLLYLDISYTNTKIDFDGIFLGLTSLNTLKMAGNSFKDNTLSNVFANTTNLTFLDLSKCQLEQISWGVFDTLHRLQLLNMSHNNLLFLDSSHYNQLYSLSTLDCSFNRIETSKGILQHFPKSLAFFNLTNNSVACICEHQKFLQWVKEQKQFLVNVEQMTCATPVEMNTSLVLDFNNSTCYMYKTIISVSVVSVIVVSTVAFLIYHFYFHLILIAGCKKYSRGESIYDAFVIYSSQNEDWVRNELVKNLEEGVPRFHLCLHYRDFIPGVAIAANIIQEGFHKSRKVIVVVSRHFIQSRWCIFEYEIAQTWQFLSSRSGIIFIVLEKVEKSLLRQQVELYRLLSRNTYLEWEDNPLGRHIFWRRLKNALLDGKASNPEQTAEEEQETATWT
Nature of the test: Activation of TLR4 in C57BL/6 mouse BMDC cells assessed as AUC of IL6 release after 18 hrs by ELISA relative to N-cyclohexyl-2-(4-oxo-3-phenyl-4,5-dihydro-3H-pyrimido[5,4-b]indol-2-ylthio)acetamide. The method in brief:
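C57BL/6 bone marrow DC, 10^5 cells/well in RPMI-10% FCS, 18 h at 37 °C with titrated doses 312 nM–10 μM; supernatant IL-6 by ELISA. Each curve converted to percent activity (background subtracted, plate-adjusted), AUC by trapezoid method, normalized to reference hit set at 100 per experiment. LPS 10 ng/mL positive control; 0.5% DMSO vehicle.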
On the technique in general: An ELISA detects its analyte on a solid surface through an enzyme-linked reagent.

In test [2] the target is Toll-like receptor 4 (Homo sapiens) (UniProt O00206). Nature of the test: Activation of TLR4 in human PBMC cells assessed as AUC of IL8 release at 10 uM after 18 hrs by ELISA relative to N-cyclohexyl-2-(4-oxo-3-phenyl-4,5-dihydro-3H-pyrimido[5,4-b]indol-2-ylthio)acetamide. Summed up:
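Human PBMC from buffy coats, 1 × 10^6/mL in complete RPMI, 18 h at 37 °C, 5% CO2 with compound at 10 μM; IL-8 in supernatant by ELISA, normalized to reference hit set at 100. LPS 10 ng/mL positive control.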

The target of test [3] is T1, Toll-like receptor 4 (Mus musculus). Nature of the test: Activation of mouse TLR4 transfected in HEK293 cells after 18 hrs by SEAP assay relative to N-cyclohexyl-2-(4-oxo-3-phenyl-4,5-dihydro-3H-pyrimido[5,4-b]indol-2-ylthio)acetamide. Summed up: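 Mouse TLR4 HEK-Blue cells (2.5 × 10^4/well) given titrated doses 312 nM–10 μM for 18 h, 0.5% DMSO vehicle; SEAP at 630 nm. Percent-activity curves, AUC by trapezoid method, normalized to reference hit set at 100. LPS 10 ng/mL control.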

Test [4] shares this target. Nature of the test: Activation of TLR4 in C57BL/6 mouse BMDC cells assessed as AUC of IP10 release at 5 uM after 18 hrs by ELISA relative to N-cyclohexyl-2-(4-oxo-3-phenyl-4,5-dihydro-3H-pyrimido[5,4-b]indol-2-ylthio)acetamide.
In test [5] the target is Toll-like receptor 4 (Homo sapiens) (UniProt O00206). Nature of the test: Activation of human TLR4 transfected in HEK293 cells after 18 hrs by SEAP assay relative to N-cyclohexyl-2-(4-oxo-3-phenyl-4,5-dihydro-3H-pyrimido[5,4-b]indol-2-ylthio)acetamide. Details: concentration or dose not given beside the values. Summed up:
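Human TLR4 HEK-Blue cells (2.5 × 10^4/well) given compound at 10 μM for 18 h, 0.5% DMSO vehicle; SEAP in supernatant read at 630 nm, normalized to reference hit set at 100. LPS 10 ng/mL positive control.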

Sequence of Toll-like receptor 4 (Homo sapiens) (O00206 whole entry): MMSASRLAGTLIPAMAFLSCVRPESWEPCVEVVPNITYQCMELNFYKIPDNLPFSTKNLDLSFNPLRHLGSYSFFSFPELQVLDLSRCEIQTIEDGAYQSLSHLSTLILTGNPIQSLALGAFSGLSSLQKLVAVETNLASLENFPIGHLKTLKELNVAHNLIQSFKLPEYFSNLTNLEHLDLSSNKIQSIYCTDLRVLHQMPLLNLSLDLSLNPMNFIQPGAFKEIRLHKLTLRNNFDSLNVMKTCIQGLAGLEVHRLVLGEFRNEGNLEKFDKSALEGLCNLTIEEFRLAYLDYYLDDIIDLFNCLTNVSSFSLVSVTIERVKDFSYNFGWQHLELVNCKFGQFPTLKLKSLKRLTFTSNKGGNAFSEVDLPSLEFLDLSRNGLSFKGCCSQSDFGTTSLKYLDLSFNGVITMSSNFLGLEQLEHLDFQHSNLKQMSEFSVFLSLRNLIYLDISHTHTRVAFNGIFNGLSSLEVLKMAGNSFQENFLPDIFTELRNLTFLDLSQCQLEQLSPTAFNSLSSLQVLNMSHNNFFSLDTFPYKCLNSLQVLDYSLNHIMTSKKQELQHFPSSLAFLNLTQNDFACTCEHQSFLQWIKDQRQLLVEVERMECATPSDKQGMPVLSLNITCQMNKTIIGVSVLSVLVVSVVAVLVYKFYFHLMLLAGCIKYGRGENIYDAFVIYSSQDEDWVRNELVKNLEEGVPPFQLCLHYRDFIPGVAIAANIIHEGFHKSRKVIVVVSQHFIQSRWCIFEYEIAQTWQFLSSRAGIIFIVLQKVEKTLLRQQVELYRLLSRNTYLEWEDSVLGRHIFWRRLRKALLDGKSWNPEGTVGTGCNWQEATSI

For `CCC(C)CCNC(=O)CSc1nc2c([nH]c3ccccc32)c(=O)n1-c1ccccc1` (stereo not given), the Activity in test [1] worked out at 30%; in test [2], 23%; in test [3], 29%; in test [4] it was 45%; in test [5], 17%.

For the compound `O=C(CSc1nc2c([nH]c3ccccc32)c(=O)n1-c1ccccc1)Nc1nccs1`, the Activity in test [1] was 1%; in test [2], 5%; in test [3], 2%; in test [4], under 1%; in test [5], 12%.

`Cc1ccc(-n2c(SCC(=O)NC3CCCCC3)nc3c([nH]c4ccccc43)c2=O)cc1`: the Activity in test [1] was under 1%; in test [2], 6%; in test [3], 2%; in test [4], under 1%; in test [5] it was 2%.

`COC(=O)CCCn1c2ccccc2c2nc(SCC(=O)NC3CCCCC3)n(-c3ccccc3)c(=O)c21`: the Activity was 4% in test [1]; 124% in test [2]; 9% in test [3]; 19% in test [4]; 19% in test [5].

As to `CCCCCCCCCCCCn1c2ccccc2c2nc(SCC(=O)NC3CCCCC3)n(-c3ccccc3)c(=O)c21`, the Activity is under 1% in test [1]; under 1% in test [2]; 4% in test [3]; under 1% in test [4]; 10% in test [5].

With `O=C(CSc1nc2c([nH]c3ccccc32)c(=O)n1-c1ccccc1)NC1CCNCC1`, the Activity in test [1] was under 1%; in test [2] it was 17%; in test [3], under 1%; in test [4] it was under 1%; in test [5], under 1%.

Turning to `CC(C)(C)CCNC(=O)CSc1nc2c([nH]c3ccccc32)c(=O)n1-c1ccccc1`, the Activity in test [1] is 99%; in test [2], 95%; in test [3], 126%; in test [4] it was 85%; in test [5], 72%.

Take `CCCCCn1c2ccccc2c2nc(SCC(=O)NC3CCCCC3)n(-c3ccccc3)c(=O)c21`: the Activity in test [1] was 5%; in test [2], 1%; in test [3] it was 6%; in test [4], under 1%; in test [5] it was 11%.

For `CCNC(=O)CSc1nc2c([nH]c3ccccc32)c(=O)n1-c1ccccc1`, the Activity in test [1] was under 1%; in test [2], 4%; in test [3], under 1%; in test [4], under 1%; in test [5] it was 8%.

Turning to `CCCCCCNC(=O)CSc1nc2c([nH]c3ccccc32)c(=O)n1-c1ccccc1`, the Activity was under 1% in test [1]; 7% in test [2]; 4% in test [3]; under 1% in test [4]; 8% in test [5].

With `O=C(CSc1nc2c([nH]c3ccccc32)c(=O)n1-c1ccc2ccccc2c1)NC1CCCCC1`, the Activity is 3% in test [1]; under 1% in test [2]; 6% in test [3]; under 1% in test [4]; 3% in test [5].

As for `O=C(CSc1nc2c([nH]c3ccccc32)c(=O)n1-c1ccccc1)NCc1ccco1`, the Activity in test [1] was 18%; in test [2] it was 15%; in test [3] it was 5%; in test [4], 26%; in test [5], 27%.

Turning to `CC(C)CNC(=O)CSc1nc2c([nH]c3ccccc32)c(=O)n1-c1ccccc1`, the Activity in test [1] was 44%; in test [2], 11%; in test [3] it was 24%; in test [4] it was 53%; in test [5], 21%.

As for `CCCC(C)NC(=O)CSc1nc2c([nH]c3ccccc32)c(=O)n1-c1ccccc1` (stereo not given), the Activity was 12% in test [1]; 6% in test [2]; 17% in test [3]; 55% in test [4]; 13% in test [5].

As for `O=C(CSc1nc2c([nH]c3ccccc32)c(=O)n1-c1ccccc1)Nc1ccc2ccccc2c1`, the Activity was under 1% in test [1]; under 1% in test [2]; 2% in test [3]; under 1% in test [4]; 21% in test [5].

For the compound `O=C(CSc1nc2c([nH]c3ccccc32)c(=O)n1-c1ccccc1)NC1CCC1`, the Activity in test [1] was found to be 35%; in test [2], 19%; in test [3], 18%; in test [4], 66%; in test [5] it was 32%.

On to `O=C(CSc1nc2c([nH]c3ccccc32)c(=O)n1C1CCCCC1)NC1CCCC1`, for which the Activity in test [1] was determined as 47%; in test [2] it was 14%; in test [3] it was 19%; in test [4], 47%; in test [5], 33%.

As for `O=C(CSc1nc2c3ccccc3nc-2c(O)n1-c1ccccc1)NCC1CCCO1` (stereo not given), the Activity in test [1] was under 23%; in test [2], 8%; in test [3], 21%; in test [4], 54%; in test [5] it was 13%.

Take `O=C(CSc1nc2c([nH]c3ccccc32)c(=O)n1CCc1ccccc1)NC1CCCCC1`: the Activity in test [1] was under 1%; in test [2], 5%; in test [3], 1%; in test [4] it was under 1%; in test [5], 1%.

In the case of `O=C(CSc1nc2c([nH]c3ccccc32)c(=O)n1-c1ccccc1)Nc1ccc(F)cc1`, the Activity in test [1] came out at 103%; in test [2], 107%; in test [3] it was 81%; in test [4], 70%; in test [5] it was 108%.

`NC(=O)Cn1c2ccccc2c2nc(SCC(=O)NC3CCCCC3)n(-c3ccccc3)c(=O)c21`: the Activity is 1% in test [1]; 4% in test [2]; 8% in test [3]; 1% in test [4]; 11% in test [5].

On to `O=C(CSc1nc2c([nH]c3ccccc32)c(=O)n1-c1ccccc1)NC1CCCCCC1`, for which the Activity in test [1] stood at 126%; in test [2], 118%; in test [3] it was 99%; in test [4], 107%; in test [5], 100%.

With `O=C(CSc1nc2c([nH]c3ccccc32)c(=O)n1-c1ccccc1)Nc1ccc2cn[nH]c2c1`, the Activity in test [1] was 3%; in test [2] it was 7%; in test [3], under 1%; in test [4] it was under 1%; in test [5], under 1%.

Regarding `O=C(CSc1nc2c([nH]c3ccccc32)c(=O)n1C1CCCCC1)NC1CCCCC1`, the Activity in test [1] is 71%; in test [2], 27%; in test [3] it was 56%; in test [4] it was 61%; in test [5], 40%.

Regarding `Cc1cccc(NC(=O)CSc2nc3c([nH]c4ccccc43)c(=O)n2-c2ccccc2)c1`, the Activity was 19% in test [1]; 54% in test [2]; 13% in test [3]; 55% in test [4]; 116% in test [5].

Regarding `O=C(CSc1nc2c([nH]c3ccccc32)c(=O)n1-c1ccc(F)cc1)NC1CCCCC1`, the Activity in test [1] stood at 48%; in test [2] it was 5%; in test [3], 41%; in test [4] it was 72%; in test [5], 51%.
